Results published in ChEMBL document CHEMBL4673214, “Synthesis and antibacterial bioactivities of cationic deacetyl linezolid amphiphiles” (Eur J Med Chem, 2018).

How the values were obtained:
Escherichia coli [1] = test: Resistance ratio of compound MIC for Escherichia coli ATCC 25922 after 20 passages to compound MIC for Escherichia coli ATCC 25922 after 16 to 20 hrs by CLSI-based broth microdilution method; type: functional
Summary of the method: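 Serial passaging: after each 24 h MIC assay, cells grown at 1/2 MIC were transferred and the MIC assayed again, for 20 passages. Done with S. aureus, E. coli and MRSA. MIC plotted against days of passage. Experiment repeated twice.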

Escherichia coli [2] = test: Antibacterial activity against Escherichia coli ATCC 25922 assessed as reduction in bacterial growth incubated 16 to 20 hrs by CLSI-based broth microdilution method; type: functional; details: time 16-20 hrs
Summary of the method: (§1)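 Broth microdilution following CLSI, in cation-adjusted Mueller-Hinton broth. Inoculum from a 4-6 h culture (~10^8 CFU/mL), diluted to ~10^6 CFU/mL. Water stocks were serially diluted in MHB (256 to 0.5 µg/mL) and mixed 1:1 with the inoculum. Plates ran 16-20 h at 37 °C. MIC was read visually. Each concentration was tested in duplicate, and the experiment was repeated at least twice.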

[3] = Hemolytic activity in sheep RBC incubated for 1 hr; type: ADME, cell-based, Ovis aries, Erythrocyte; details: sheep red blood cells (erythrocytes)
Summary of the method: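 Sheep RBCs were resuspended at 5% in PBS and mixed 3:1 with serial dilutions (2560 to 5 µg/mL, pre-mixing levels), then incubated 1 h at 37 °C. After centrifugation, supernatant A540 was read. Hemolysis % was calculated as (A−A0)/(Atotal−A0)×100, with untreated RBCs as 0% and 0.1% Triton X-100 as total lysis.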

Klebsiella pneumoniae [4] = test: Antibacterial activity against carbapenem-resistant Klebsiella pneumoniae clinical isolate 10 assessed as reduction in bacterial growth incubated for 16 to 20 hrs by CLSI-based broth microdilution method; type: functional; details: time 16-20 hrs
Summary of the method: (§2)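 Clinical isolates tested by broth microdilution in cation-adjusted Mueller-Hinton broth. Cultures grown 4-6 h (~10^8 CFU/mL) were diluted to ~10^6 CFU/mL and mixed 1:1 with compound serial dilutions made from 256 down to 0.5 µg/mL (pre-mixing). Plates held at 37 °C for 16-20 h, then read for growth. Each concentration run in duplicate, whole experiment at least twice.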

Staphylococcus aureus [5] = test: Antibacterial activity against methicillin-resistant Staphylococcus aureus clinical isolate 7 assessed as reduction in bacterial growth incubated for 16 to 20 hrs by CLSI-based broth microdilution method; type: functional; details: time 16-20 hrs; summary of the method: as §2
Enterobacteriaceae [6] = test: Antibacterial activity against NDM1 producing carbapenem-resistant Enterobacteriaceae clinical isolate 10 assessed as reduction in bacterial growth incubated for 16 to 20 hrs by CLSI-based broth microdilution method; type: functional; details: time 16-20 hrs; summary of the method: as §2
Klebsiella pneumoniae [7] = test: Antibacterial activity against carbapenem-resistant Klebsiella pneumoniae clinical isolate 7 assessed as reduction in bacterial growth incubated for 16 to 20 hrs by CLSI-based broth microdilution method; type: functional; details: time 16-20 hrs; summary of the method: as §2
Enterobacteriaceae [8] = test: Antibacterial activity against NDM1 producing carbapenem-resistant Enterobacteriaceae clinical isolate 4 assessed as reduction in bacterial growth incubated for 16 to 20 hrs by CLSI-based broth microdilution method; type: functional; details: time 16-20 hrs; summary of the method: as §2
[9] = Solubility of the compound in water at room temperature; type: physicochemical; details: buffer
Staphylococcus aureus [10] = test: Antibacterial activity against methicillin-resistant Staphylococcus aureus clinical isolate 8 assessed as reduction in bacterial growth incubated for 16 to 20 hrs by CLSI-based broth microdilution method; type: functional; details: time 16-20 hrs; summary of the method: as §2
Staphylococcus aureus [11] = test: Antibacterial activity against methicillin-resistant Staphylococcus aureus clinical isolate 1 assessed as reduction in bacterial growth incubated for 16 to 20 hrs by CLSI-based broth microdilution method; type: functional; details: time 16-20 hrs; summary of the method: as §2
Staphylococcus aureus [12] = test: Antibacterial activity against methicillin-resistant Staphylococcus aureus clinical isolate 10 assessed as reduction in bacterial growth incubated for 16 to 20 hrs by CLSI-based broth microdilution method; type: functional; details: time 16-20 hrs; summary of the method: as §2
Staphylococcus aureus [13] = test: Antibacterial activity against Staphylococcus aureus ATCC 29213 assessed as reduction in bacterial growth incubated for 16 to 20 hrs by CLSI-based broth microdilution method; type: functional; details: time 16-20 hrs; summary of the method: as §1
Staphylococcus aureus [14] = test: Antibacterial activity against methicillin-resistant Staphylococcus aureus clinical isolate 2 assessed as reduction in bacterial growth incubated for 16 to 20 hrs by CLSI-based broth microdilution method; type: functional; details: time 16-20 hrs; summary of the method: as §2
Staphylococcus aureus [15] = test: Antibacterial activity against methicillin-resistant Staphylococcus aureus clinical isolate 3 assessed as reduction in bacterial growth incubated for 16 to 20 hrs by CLSI-based broth microdilution method; type: functional; details: time 16-20 hrs; summary of the method: as §2
Enterobacteriaceae [16] = test: Antibacterial activity against NDM1 producing carbapenem-resistant Enterobacteriaceae clinical isolate 9 assessed as reduction in bacterial growth incubated for 16 to 20 hrs by CLSI-based broth microdilution method; type: functional; details: time 16-20 hrs; summary of the method: as §2
Klebsiella pneumoniae [17] = test: Antibacterial activity against carbapenem-resistant Klebsiella pneumoniae clinical isolate 8 assessed as reduction in bacterial growth incubated for 16 to 20 hrs by CLSI-based broth microdilution method; type: functional; details: time 16-20 hrs; summary of the method: as §2
Enterobacteriaceae [18] = test: Antibacterial activity against NDM1 producing carbapenem-resistant Enterobacteriaceae clinical isolate 3 assessed as reduction in bacterial growth incubated for 16 to 20 hrs by CLSI-based broth microdilution method; type: functional; details: time 16-20 hrs; summary of the method: as §2
Enterobacteriaceae [19] = test: Antibacterial activity against NDM1 producing carbapenem-resistant Enterobacteriaceae clinical isolate 5 assessed as reduction in bacterial growth incubated for 16 to 20 hrs by CLSI-based broth microdilution method; type: functional; details: time 16-20 hrs; summary of the method: as §2
Enterobacteriaceae [20] = test: Antibacterial activity against NDM1 producing carbapenem-resistant Enterobacteriaceae clinical isolate 1 assessed as reduction in bacterial growth incubated for 16 to 20 hrs by CLSI-based broth microdilution method; type: functional; details: time 16-20 hrs; summary of the method: as §2
Klebsiella pneumoniae [21] = test: Antibacterial activity against carbapenem-resistant Klebsiella pneumoniae clinical isolate 2 assessed as reduction in bacterial growth incubated for 16 to 20 hrs by CLSI-based broth microdilution method; type: functional; details: time 16-20 hrs; summary of the method: as §2
Enterobacteriaceae [22] = test: Antibacterial activity against NDM1 producing carbapenem-resistant Enterobacteriaceae clinical isolate 8 assessed as reduction in bacterial growth incubated for 16 to 20 hrs by CLSI-based broth microdilution method; type: functional; details: time 16-20 hrs; summary of the method: as §2
Klebsiella pneumoniae [23] = test: Antibacterial activity against carbapenem-resistant Klebsiella pneumoniae clinical isolate 4 assessed as reduction in bacterial growth incubated for 16 to 20 hrs by CLSI-based broth microdilution method; type: functional; details: time 16-20 hrs; summary of the method: as §2
Klebsiella pneumoniae [24] = test: Antibacterial activity against carbapenem-resistant Klebsiella pneumoniae clinical isolate 9 assessed as reduction in bacterial growth incubated for 16 to 20 hrs by CLSI-based broth microdilution method; type: functional; details: time 16-20 hrs; summary of the method: as §2
Enterococcus faecalis = test: Antibacterial activity against Enterococcus faecalis ATCC 29212 assessed as reduction in bacterial growth incubated 16 to 20 hrs by CLSI-based broth microdilution method; type: functional; details: time 16-20 hrs; summary of the method: as §1
Enterobacteriaceae [25] = test: Antibacterial activity against NDM1 producing carbapenem-resistant Enterobacteriaceae clinical isolate 2 assessed as reduction in bacterial growth incubated for 16 to 20 hrs by CLSI-based broth microdilution method; type: functional; details: time 16-20 hrs; summary of the method: as §2
Klebsiella pneumoniae [26] = test: Antibacterial activity against carbapenem-resistant Klebsiella pneumoniae clinical isolate 3 assessed as reduction in bacterial growth incubated for 16 to 20 hrs by CLSI-based broth microdilution method; type: functional; details: time 16-20 hrs; summary of the method: as §2
Klebsiella pneumoniae [27] = test: Antibacterial activity against carbapenem-resistant Klebsiella pneumoniae clinical isolate 6 assessed as reduction in bacterial growth incubated for 16 to 20 hrs by CLSI-based broth microdilution method; type: functional; details: time 16-20 hrs; summary of the method: as §2
Klebsiella pneumoniae [28] = test: Antibacterial activity against carbapenem-resistant Klebsiella pneumoniae clinical isolate 5 assessed as reduction in bacterial growth incubated for 16 to 20 hrs by CLSI-based broth microdilution method; type: functional; details: time 16-20 hrs; summary of the method: as §2
Klebsiella pneumoniae [29] = test: Antibacterial activity against carbapenem-resistant Klebsiella pneumoniae clinical isolate 1 assessed as reduction in bacterial growth incubated for 16 to 20 hrs by CLSI-based broth microdilution method; type: functional; details: time 16-20 hrs; summary of the method: as §2
Salmonella enterica = test: Antibacterial activity against Salmonella enterica ATCC 8387 assessed as reduction in bacterial growth incubated for 16 to 20 hrs by CLSI-based broth microdilution method; type: functional; details: time 16-20 hrs; summary of the method: as §1
Enterobacteriaceae [30] = test: Antibacterial activity against NDM1 producing carbapenem-resistant Enterobacteriaceae clinical isolate 6 assessed as reduction in bacterial growth incubated for 16 to 20 hrs by CLSI-based broth microdilution method; type: functional; details: time 16-20 hrs; summary of the method: as §2
Staphylococcus aureus [31] = test: Antibacterial activity against methicillin-resistant Staphylococcus aureus clinical isolate 6 assessed as reduction in bacterial growth incubated for 16 to 20 hrs by CLSI-based broth microdilution method; type: functional; details: time 16-20 hrs; summary of the method: as §2
Staphylococcus aureus [32] = test: Antibacterial activity against methicillin-resistant Staphylococcus aureus clinical isolate 5 assessed as reduction in bacterial growth incubated for 16 to 20 hrs by CLSI-based broth microdilution method; type: functional; details: time 16-20 hrs; summary of the method: as §2
Enterobacteriaceae [33] = test: Antibacterial activity against NDM1 producing carbapenem-resistant Enterobacteriaceae clinical isolate 7 assessed as reduction in bacterial growth incubated for 16 to 20 hrs by CLSI-based broth microdilution method; type: functional; details: time 16-20 hrs; summary of the method: as §2
Staphylococcus aureus [34] = test: Antibacterial activity against methicillin-resistant Staphylococcus aureus clinical isolate 4 assessed as reduction in bacterial growth incubated for 16 to 20 hrs by CLSI-based broth microdilution method; type: functional; details: time 16-20 hrs; summary of the method: as §2
Staphylococcus aureus [35] = test: Antibacterial activity against methicillin-resistant Staphylococcus aureus clinical isolate 9 assessed as reduction in bacterial growth incubated for 16 to 20 hrs by CLSI-based broth microdilution method; type: functional; details: time 16-20 hrs; summary of the method: as §2

## COLISTIN
Escherichia coli [1]
  Ratio: 32
Escherichia coli [2]
  MIC: 0.5 µg/mL

## CCCCCCCCCCCCCC[N+](C)(C)CC(=O)NC[C@H]1CN(c2ccc(N3CCOCC3)c(F)c2)C(=O)O1.[Cl-]
[3]
  HC50 at 1 h: 60 µg/mL
Klebsiella pneumoniae [4]
  MIC: 32 µg/mL
Staphylococcus aureus [5]
  MIC: 2 µg/mL
Enterobacteriaceae [6]
  MIC: 16 µg/mL
Klebsiella pneumoniae [7]
  MIC: 32 µg/mL
Enterobacteriaceae [8]
  MIC: 64 µg/mL
[9]
  solubility: Soluble
Staphylococcus aureus [10]
  MIC: 4 µg/mL
Staphylococcus aureus [11]
  MIC: 4 µg/mL
Staphylococcus aureus [12]
  MIC: 8 µg/mL
Staphylococcus aureus [13]
  MIC: 4 µg/mL
Staphylococcus aureus [14]
  MIC: 16 µg/mL
Staphylococcus aureus [15]
  MIC: 2 µg/mL
Enterobacteriaceae [16]
  MIC: 16 µg/mL
Klebsiella pneumoniae [17]
  MIC: 32 µg/mL
Enterobacteriaceae [18]
  MIC: 32 µg/mL
Enterobacteriaceae [19]
  MIC: 32 µg/mL
Enterobacteriaceae [20]
  MIC: > 64 µg/mL
Klebsiella pneumoniae [21]
  MIC: 32 µg/mL
Enterobacteriaceae [22]
  MIC: 16 µg/mL
Klebsiella pneumoniae [23]
  MIC: 32 µg/mL
Klebsiella pneumoniae [24]
  MIC: 32 µg/mL
Enterococcus faecalis
  MIC: 4 µg/mL
Enterobacteriaceae [25]
  MIC: > 64 µg/mL
Klebsiella pneumoniae [26]
  MIC: 16 µg/mL
Klebsiella pneumoniae [27]
  MIC: 32 µg/mL
Klebsiella pneumoniae [28]
  MIC: 32 µg/mL
Klebsiella pneumoniae [29]
  MIC: 32 µg/mL
Escherichia coli [2]
  MIC: 16 µg/mL
Salmonella enterica
  MIC: 16 µg/mL
Enterobacteriaceae [30]
  MIC: 32 µg/mL
Staphylococcus aureus [31]
  MIC: 2 µg/mL
Staphylococcus aureus [32]
  MIC: 4 µg/mL
Enterobacteriaceae [33]
  MIC: 16 µg/mL
Staphylococcus aureus [34]
  MIC: 4 µg/mL
Staphylococcus aureus [35]
  MIC: 2 µg/mL
